Experimental data collected from several papers.
EP300: Histone acetyltransferase p300 (EP300, Homo sapiens, UniProt Q09472)
RIOK1: Serine/threonine-protein kinase RIO1 (RIOK1, Homo sapiens, UniProt Q9BRS2)
KMT5A: N-lysine methyltransferase KMT5A (KMT5A, Homo sapiens, UniProt Q9NQR1)

Cc1ccc(Nc2nccc(N(C)c3ccc4c(C)n(C)nc4c3)n2)cc1S(N)(=O)=O
inhibition (cAMP-dependent protein kinase catalytic subunit alpha (PRKACA, Bos taurus, UniProt P00517); enzyme activity, inhibitor; 10 µM): -19%

Oc1ccc(-c2nc(-c3ccncc3)c(-c3ccc(F)cc3)[nH]2)cc1
ΔTm (EP300; thermal stability, DSF; 10 µM): 0.33 °C

COc1cc(-c2cc(-c3ccc(N4CCNCC4)cc3)cnc2N)cc(OC)c1OC
inhibition (Tyrosine-protein kinase ABL1 (ABL1, Homo sapiens, UniProt P00519, Y253F); enzyme activity, inhibitor; 1 µM): 95%

C[S+]([O-])c1ccc(-c2nc(-c3ccncc3)c(-c3ccc(F)cc3)[nH]2)cc1 (stereo not drawn)
ΔTm (EP300; thermal stability, DSF; 10 µM): 0.35 °C

Cc1ccc(C(=O)Nc2ccc(CN3CCN(C)CC3)c(C(F)(F)F)c2)cc1C#Cc1cnc2cccnn12
remaining activity (RIOK1; enzyme activity, inhibitor; 23.5 nM): 98%

Oc1cccc(Nc2nc(-c3ccc(F)cc3F)cs2)c1
inhibition (Androgen receptor (AR, Homo sapiens, UniProt P10275); cell-free assay; 10 µM): 26.5%

Cc1cc(NC(=O)c2cccc3cc(-c4cccc5[nH]nc(N)c45)ccc23)ccc1F
activity vs control (Tyrosine-protein kinase ABL1 (ABL1, Homo sapiens, UniProt P00519, H396P); enzyme activity, inhibitor; 0.1 µM): 97%

Cc1cc(O)c(C=O)c2c1C(=O)Oc1c(C)c(O)c3c(c1O2)C(O)OC3=O (stereo not drawn)
inhibition (KMT5A; cell-free assay; 10 µM): -14%

Nc1ncnc2occ(-c3ccc(NC(=O)Nc4cc(C(F)(F)F)ccc4F)cc3)c12
remaining signal (RIOK1; cell-free assay, inhibitor; 20 µM): 89%

Nc1ncnc2c1ncn2[C@@H]1O[C@H](CSCC[C@H](N)C(=O)O)[C@@H](O)[C@H]1O
ΔTm (Protein arginine N-methyltransferase 6 (PRMT6, Homo sapiens, UniProt Q96LA8); thermal stability, DSF; 100 µM): 8.4 °C

O=c1c(O)cccc2cc(O)c(O)c(O)c12
inhibition (KMT5A; cell-free assay; 10 µM): 7%

O=C(c1ccc(F)cc1)N(Cc1ccccc1)C1CCCCC1
inhibition (Delta-type opioid receptor (OPRD1, Homo sapiens, UniProt P41143); ligand displacement; 10 µM): 0%
